Residue numbers refer to the chain shown, from its start.
Tests used:
Format in all cases: cell-based
hTRPV4 = hTRPV4 (Homo sapiens, UniProt Q9HBA0); assay: whole-cell patch-clamp of TRPV4 currents in HEK293 cells; conditions: compound 50 μmol/L; current elicited by 100 nmol/L GSK1016790A
In short: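 Human channel cDNAs were transiently transfected into HEK293 cells with Lipofectamine 2000. EGFP-positive cells were recorded whole-cell 18 h later at 22–24 °C with ~4.0 MΩ fire-polished pipettes. Cells were held at 0 mV with 500-ms ramps from −100 to +100 mV every 2 s. Test compound in perfusion solution was co-applied with agonist, and average current inhibition was summarised; n = 4–6.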

mTRPV3 T636A = target: T1, mTRPV3 T636A (Mus musculus, UniProt Q8K424, T636A); assay: whole-cell patch-clamp of mTRPV3 T636A mutant in HEK293 cells; conditions: compound 50 μmol/L; 2-APB; compared with WT mTRPV3
T1 sequence (Q8K424 1-791 T636A): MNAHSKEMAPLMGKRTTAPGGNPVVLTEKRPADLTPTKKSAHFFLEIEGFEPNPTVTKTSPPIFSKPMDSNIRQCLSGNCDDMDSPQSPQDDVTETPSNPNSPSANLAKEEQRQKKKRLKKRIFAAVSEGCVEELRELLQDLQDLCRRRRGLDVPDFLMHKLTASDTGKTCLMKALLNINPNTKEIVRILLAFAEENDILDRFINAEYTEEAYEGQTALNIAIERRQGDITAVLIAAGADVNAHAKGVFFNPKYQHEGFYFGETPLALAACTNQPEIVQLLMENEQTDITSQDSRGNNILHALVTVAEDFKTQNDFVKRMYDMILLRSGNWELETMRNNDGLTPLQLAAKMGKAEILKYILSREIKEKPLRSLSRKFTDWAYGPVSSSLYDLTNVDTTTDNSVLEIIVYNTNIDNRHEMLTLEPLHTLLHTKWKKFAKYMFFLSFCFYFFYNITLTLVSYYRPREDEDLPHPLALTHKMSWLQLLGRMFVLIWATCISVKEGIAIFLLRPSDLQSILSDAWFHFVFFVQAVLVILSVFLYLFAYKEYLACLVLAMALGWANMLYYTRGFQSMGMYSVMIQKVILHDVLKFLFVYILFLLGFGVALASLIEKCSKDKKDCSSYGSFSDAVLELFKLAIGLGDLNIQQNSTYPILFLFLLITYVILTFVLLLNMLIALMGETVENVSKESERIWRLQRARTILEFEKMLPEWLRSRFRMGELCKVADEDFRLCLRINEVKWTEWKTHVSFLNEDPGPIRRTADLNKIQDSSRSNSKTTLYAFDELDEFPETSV
In short: (§1)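 Mouse Trpv3 point mutants were made by site-directed mutagenesis, sequence-verified, and transiently expressed in HEK293 cells alongside wild-type mTRPV3. Whole-cell ramp recordings (−100 to +100 mV, 500 ms, holding 0 mV) were made at 22–24 °C. Currents were activated by 2-APB, and inhibition by 50 μmol/L test compound in the presence of 2-APB was compared with wild type; n = 3–8.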

mTRPV3 F666A = target: T2, mTRPV3 F666A (Mus musculus, UniProt Q8K424, F666A); assay: whole-cell patch-clamp of mTRPV3 F666A mutant in HEK293 cells; conditions: compound 50 μmol/L; 2-APB; compared with WT mTRPV3
T2 sequence (Q8K424 1-791 F666A): T1 sequence (Q8K424 1-791 T636A) with A636T, F666A
In short: as §1

Sequence of hTRPV4 (Q9HBA0 whole entry, the tested form may be a part): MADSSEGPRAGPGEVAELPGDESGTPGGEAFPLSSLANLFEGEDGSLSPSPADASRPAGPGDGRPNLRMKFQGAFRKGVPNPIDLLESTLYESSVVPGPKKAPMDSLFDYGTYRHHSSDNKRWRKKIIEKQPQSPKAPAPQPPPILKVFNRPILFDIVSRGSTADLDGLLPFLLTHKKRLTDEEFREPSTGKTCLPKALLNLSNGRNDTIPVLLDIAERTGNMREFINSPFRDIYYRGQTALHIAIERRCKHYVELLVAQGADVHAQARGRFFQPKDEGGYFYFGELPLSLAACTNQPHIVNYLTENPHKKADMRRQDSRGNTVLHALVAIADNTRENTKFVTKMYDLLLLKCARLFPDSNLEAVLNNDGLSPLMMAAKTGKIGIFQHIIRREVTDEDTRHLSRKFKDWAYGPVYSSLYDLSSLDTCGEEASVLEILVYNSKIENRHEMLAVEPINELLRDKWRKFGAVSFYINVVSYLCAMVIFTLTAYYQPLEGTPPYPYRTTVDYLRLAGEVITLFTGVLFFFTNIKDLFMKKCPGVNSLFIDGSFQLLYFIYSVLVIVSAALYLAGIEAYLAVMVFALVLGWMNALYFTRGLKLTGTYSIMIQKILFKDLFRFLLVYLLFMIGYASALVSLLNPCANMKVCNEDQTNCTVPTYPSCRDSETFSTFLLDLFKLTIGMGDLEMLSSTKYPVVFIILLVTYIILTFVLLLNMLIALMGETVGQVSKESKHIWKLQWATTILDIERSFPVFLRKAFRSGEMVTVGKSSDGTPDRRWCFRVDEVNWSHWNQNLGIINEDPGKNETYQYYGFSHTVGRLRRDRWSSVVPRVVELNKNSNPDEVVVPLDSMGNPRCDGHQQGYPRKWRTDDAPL

| SMILES | inhibition of TRPV4 current (hTRPV4) | effect of mutation on compound-induced inhibition of mTRPV3 currents (mTRPV3 T636A) | effect of mutation on compound-induced inhibition of mTRPV3 currents (mTRPV3 F666A) |
| --- | --- | --- | --- |
| O=C(/C=C/c1ccc(O)c(O)c1)O[C@@H]1C[C@](O)(C(=O)O)C[C@@H](OC(=O)/C=C/c2ccc(O)c(O)c2)[C@H]1O [IAA, isochlorogenic acid A] | no inhibitory effect | markedly reduced | markedly reduced |
| O=C(/C=C/c1ccc(O)c(O)c1)O[C@@H]1[C@H](O)C[C@@](O)(C(=O)O)C[C@H]1OC(=O)/C=C/c1ccc(O)c(O)c1 [IAB, isochlorogenic acid B] | no inhibitory effect | markedly reduced | markedly reduced |

From article PMC8897028 (Acta Pharmaceutica Sinica. B, 2021)
